HEK293 NFkB inh: inhibitors of PMA/ionomycin-induced NF-kB reporter, primary screen, antigen receptor NF-kB inhibitor project, cell-based, HEK-293 luciferase reporter, luminescence | HEK-293 NF-kB luciferase reporter | inhibition, % at 3 µM | AID 465, 2006 | actives 0.21% (n = 62,000);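 active = inhibition above the mean of all tested compounds plus 3 SD, cut at about 40% in these data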;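 note: 0% = stimulated DMSO wells and 100% = 10 µM reference inhibitor 5653914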
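Material: HEK-293 cells with stable firefly luciferase reporter driven by four HIV NF-kB elements / Also added: PMA plus ionomycin mix as NF-kB-activating stimulus / Compound dosing: 3 µM once, 0.30% DMSO / Times: 1 h pretreatment, 16 h stimulation, 37 °C / Signal: luminescence / Evaluation: per-plate % inhibition versus controls / Benchmarks: DMSO and 10 µM reference inhibitor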
HTR1E agonist: 5-HT1E receptor agonists, primary screen, cell-based, HTS. CHO 5-HT1E Ga15 NFAT-bla reporter, FRET; 0% DMSO wells, 100% control agonist wells. activation, % at 6 µM. actives 0.69% (n = 65,000);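 active = activation above a set limit, the screen-wide mean activation plus 3 SD, cut at about 8.5% in these data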;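 note: 100% = positive control agonist at 1 µM giving full maximal response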
Target sequence (P28566 whole entry, looked up): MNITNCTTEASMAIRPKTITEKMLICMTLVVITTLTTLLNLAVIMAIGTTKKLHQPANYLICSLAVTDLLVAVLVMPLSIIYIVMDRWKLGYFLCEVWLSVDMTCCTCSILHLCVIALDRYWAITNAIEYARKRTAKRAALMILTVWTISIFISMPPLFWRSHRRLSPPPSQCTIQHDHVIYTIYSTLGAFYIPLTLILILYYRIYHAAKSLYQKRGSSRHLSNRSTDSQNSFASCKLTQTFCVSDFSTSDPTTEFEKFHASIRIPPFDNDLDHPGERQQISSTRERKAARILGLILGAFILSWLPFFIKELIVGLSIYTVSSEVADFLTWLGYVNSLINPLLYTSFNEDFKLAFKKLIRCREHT
5HT1E antag: 5-HT1E receptor antagonists, primary screen, cell-based, HTS. 5-hydroxytryptamine receptor 1E (Homo sapiens), P28566. CHO 5-HT1E Ga15 NFAT-bla reporter, FRET, antagonist. inhibition, % at 6 µM. actives 0.99% (n = 65,000);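 active = inhibition above a set limit, the mean inhibition across every tested compound plus 3 SD, cut at about 29% in these data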;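 note: signal is the 460 over 535 nm emission ratio of beta-lactamase substrate; 0% = agonist plus DMSO wells and 100% = wells without agonist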
5HT1a ag: human 5-HT1a receptor agonists, primary screen, cell-based, CHO, Ga15 NFAT-bla reporter; activation, % at 10 µM; CHO 5-HT1a Ga15 NFAT-bla reporter, FRET ratio; 0% basal, 100% maximal reference agonist; actives 0.56% (n = 65,000); AID 567, 2006;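 active = activation above the screen-wide mean activation plus 3 SD, cut at about 19% in these data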;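 note: 0% = DMSO wells and 100% = 5-CT at EC100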
5-HT1A blocker: human 5-HT1a receptor antagonists, primary screen, cell-based, CHO, Ga15 NFAT-bla reporter | 5-hydroxytryptamine receptor 1A (Homo sapiens), P08908 | CHO 5-HT1a Ga15 NFAT-bla reporter, antagonist mode | inhibition, % at 10 µM | actives 0.68% (n = 62,000);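 active = inhibition above the mean of all tested compounds plus 3 SD, cut at about 43% in these data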;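 note: receptor stimulated by 5-CT agonist at 100 nM near EC80; beta-lactamase reporter measured by ratiometric fluorescence of a cleavable substrate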
Jurkat tox 60K: cytotoxicity toward Jurkat T cells, primary screen, cytotoxicity control, cell-based, Jurkat E6.1, 60K MLSMR library | Jurkat E6.1 viability, ATP luminescence, 48 h | inhibition, % at 4 µM | actives 1.2% (n = 56,000) | AID 463, 2006;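 active = inhibition above the mean inhibition of all tested compounds plus 3 SD, cut at about 28% in these data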
The depositor's hits bear a star; x = no result shown. Sampled rows, rich in hits. Any-hit rate of the full collection: about 3.3%.

SMILES	HEK293 NFkB inh	HTR1E agonist	5HT1E antag	5HT1a ag	5-HT1A blocker	Jurkat tox 60K
CC(C)OCCCn1c(=NC(=O)c2ccncc2)c(C#N)cc2c(=O)n3ccccc3nc21	25.3	9.1*	-5.6	37.2*	-33.7	-7.7
CCCSc1nnc(NC(=O)c2sc3nc(-c4cccs4)ccc3c2N)s1	16.6	-0.3	7.9	-3.8	2.5	-3.7
Cc1c(C(=O)O)c(-c2ccccc2)nn1-c1ccccc1	14.1	0.2	-1.6	0.5	-1.6	-0.9
CCOC(=O)c1ccccc1NC(=O)c1ccc(NS(C)(=O)=O)cc1	-4.6	-0.8	33.9*	1.2	8.9	11.6
O=C(NCCCN1CCN(c2cccc(Cl)c2)CC1)c1cccc(N2CCCC2=O)c1	11.5	2.0	-0.1	2.0	89.0*	x
CSc1nc(N2CCOCC2)c2c3c(sc2n1)CCCC3	10.4	1.4	32.5*	4.7	-13.7	2.3
CCOC(=O)c1cnc(-n2nc(C)cc2C)nc1NC1CCCCC1	24.6	0.1	11.0	-0.2	47.9*	13.2
CC(=O)Nc1ccccc1OCC(=O)c1cc(C)n(Cc2cccs2)c1C	54.6*	0.0	4.6	-1.0	47.2*	100.2*
COc1cccc(C(=O)CSc2nnc(COc3cccc4cccnc34)o2)c1	9.4	-1.7	12.2	46.5*	5.8	15.4
Cc1noc(C)c1CSc1nnnn1-c1ccc(Cl)cc1	17.1	-0.6	-0.6	-4.7	15.5	6.8
COc1cc2nc3c4ccccc4n(CC#N)c3nc2cc1OC	5.2	2.3	4.6	-1.7	-10.8	-0.9
c1ccc(Cn2nnc3c(Nc4ccc5c(c4)OCO5)nc(C4CC4)nc32)cc1	30.9	2.4	-0.1	22.1*	19.6	11.4
Cc1ccc(C(=O)Nc2ccc(Cl)cn2)cc1	-27.1	0.5	2.7	-2.1	7.2	76.5*
COc1cc2c(C(=O)N3CCN(Cc4ccc5c(c4)OCO5)CC3)cn(C)c(=O)c2cc1OC	12.1	-1.2	10.5	-0.2	1.3	x
O=C1C=C(N2CCN(C3=CC(=O)CCC3)CC2)CCC1	x	-2.1	-5.3	4.2	x	x
O=C(Nc1ccc2oc(-c3ccccc3Cl)nc2c1)c1cncc(Br)c1	-4.3	-0.4	2.1	64.3*	-7.6	-3.8
COc1ccc(-c2nc3n(n2)C(c2ccccc2Cl)C(C(N)=O)=C(C)N3)cc1 (configuration not stated)	8.4	0.9	4.2	-1.6	3.5	-0.3
CCOC(=O)c1[nH]c(C)c(C(=O)N2CCc3ccccc32)c1C	20.8	-1.0	76.7*	-3.1	51.2*	97.2*
Cc1occc1-c1nnc(SCC(=O)NC(C)(C)C)n1C(C)c1ccccc1 (configuration not stated)	11.9	43.2*	-0.3	1.1	10.1	4.3
N=c1c(C(=O)NC2CCCCC2)cc2c(=O)n3ccccc3nc2n1CCN1CCOCC1	13.7	-0.4	-10.9	0.7	21.7	-2.5
O=C(CCN1c2ccccc2Sc2ccccc21)OCC(=O)N1CCN(C(=O)c2ccco2)CC1	0.4	0.8	-2.1	0.8	6.7	-2.4
CC1=C/C(=C/N(C)c2ccccc2)C(=O)S1	4.3	-1.3	15.4	-6.6	44.3*	-4.7
Cc1ccc(-c2cc(C(F)(F)F)c(C#N)c(SCCC#N)n2)o1	9.8	5.7	-7.3	33.5*	0.4	-8.7
CCOc1ccc(NC(=O)CN(C)c2nnnn2-c2ccccc2)cc1OCC	8.8	-0.8	8.5	-2.4	-6.6	x
O=C(c1cccc(F)c1)N1CCN(c2cccc(Cl)c2)CC1	2.2	0.3	0.0	-3.1	11.7	79.5*
SMILES	HEK293 NFkB inh	HTR1E agonist	5HT1E antag	5HT1a ag	5-HT1A blocker	Jurkat tox 60K
CCCc1nc(S(=O)(=O)Cc2ccc(Cl)cc2Cl)n[nH]1	12.7	0.7	-7.2	-1.9	-11.9	-7.6
Cc1ccccc1CS(=O)(=O)CCC(=O)NCCCN1CCN(c2ccccc2F)CC1	11.4	-0.6	10.5	1.1	10.7	10.0
Cc1cc(-n2c(C)cc(C(=O)CSc3nnc4sc5ccccc5n34)c2C)no1	19.8	0.4	6.0	1.3	-2.9	3.6
Cc1cc(NC(=O)c2cccc(S(=O)(=O)N3CCCCCC3)c2)n(-c2ccccn2)n1	12.9	-0.8	-5.4	-1.2	3.8	7.5
O=C(C1CCC(=O)N1C1CCCCC1)N1CCN(c2ccc(F)cc2)CC1 (configuration not stated)	13.7	0.2	-2.9	-3.2	-6.4	-0.3
Cn1ncc2c(Nc3ccccc3Br)ncnc21	x	0.0	4.4	-3.8	x	x
CCOC(=O)Cc1nnc(NC(=O)CSc2nnc3c4ccccc4n(C)c3n2)s1	13.4	1.1	3.2	-1.0	-17.8	4.6
COC(=O)C1CCN(c2cc(=O)n(-c3ccc(OC)cc3)c(=O)[nH]2)CC1	-3.3	-0.1	1.4	-1.5	2.1	0.3
CC(C)c1ccccc1NC(=O)c1cccnc1	11.7	-0.5	-6.5	-1.0	1.8	0.8
CC(C)(C)OC(=O)N[C@@H](Cc1ccccc1)c1nnc(S(=O)(=O)Cc2ccccc2)o1	5.0	1.0	55.3*	-3.4	78.2*	10.3
COc1ccc(NS(=O)(=O)c2cc(C)ccc2NC(=O)c2cc(C)oc2C)cc1	38.3	-0.4	60.8*	0.1	63.3*	90.3*
COc1ccccc1OCc1ccc(C(=O)Nc2ccncc2)o1	1.9	-1.1	7.6	-1.4	1.3	21.4
Cc1ccc(N(CC(=O)N2CCN(C3CCCCC3)CC2)S(=O)(=O)c2cccnc2)cc1	3.9	-0.1	16.4	-0.1	-277.0	1.2
CCC(C)C(NCc1cccc(C)c1)C(=O)O (configuration not stated)	10.7	-1.5	12.4	0.8	-1.7	x
CC(C)CCNC(=O)Cn1c(=O)oc2cc(S(=O)(=O)N3CCc4ccccc43)ccc21	11.3	-1.0	34.9*	1.3	30.4	-3.6
N#CCCCSc1nnnn1-c1cccc(Cl)c1	5.6	-0.7	5.1	-0.4	-2.2	-7.9
CCOc1cccc(NC(=O)C2CC(=O)NC(=Nc3ccccc3)S2)c1 (configuration not stated)	x	-1.1	19.4	-2.3	x	x
COC(=O)c1ccc(NC(=O)C2CCCN(S(=O)(=O)c3cnc[nH]3)C2)cc1 (configuration not stated)	7.1	0.8	1.4	-2.1	0.4	-0.8
CCN1CCN(C(=O)C2c3cc(OC)c(OC)cc3C(=O)N(C)C2c2ccc(SC)cc2)CC1 (configuration not stated)	10.7	-1.0	-1.0	-0.7	59.7*	x
Cc1onc(-c2ccccc2Cl)c1C(=O)N1CCN(c2ccccc2)CC1	2.9	0.0	-4.8	1.1	1.5	0.0
